Columns and labels:
Hepatitis B virus = assay: Antiviral activity against HBV infected in human HepG2-NTCP cells assessed as reduction in HBeAg secretion cells inoculated with virus for 4 hrs at room temperature and 37 degree C for 24 hrs followed inoculum changed with PMM medium for every 2 days until day 5 post infection by ELISA; assay type: functional, organism-based
[1] = Intrinsic clearance in rat liver microsomes at 1 uM preincubated for 5 mins followed by NADPH addition and measured upto 60 mins by LC-MS analysis; assay type: ADME, Microsome; settings: time 65 min, read-out: CLH
[2] = Intrinsic clearance in human liver microsomes at 1 uM preincubated for 5 mins followed by NADPH addition and measured upto 60 mins by LC-MS analysis; assay type: ADME, Microsome; settings: read-out: CLH
How it was run: (§1)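 Human or mouse liver microsomes, final 1 mg/mL in 0.05 M phosphate buffer pH 7.4; compound final 1 μM, preincubated 37 °C 5 min, started with 1 mM NADPH; sampled at 0, 5, 15, 30, 60 min, methanol quench, −20 °C 1 h, centrifuged, supernatant by LC–MS.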

[3] = Intrinsic clearance in mouse liver microsomes at 1 uM preincubated for 5 mins followed by NADPH addition and measured upto 60 mins by LC-MS analysis; assay type: ADME, Microsome; settings: read-out: CLH; how it was run: as §1
[4] = biological target: T1, Hepatic sodium/bile acid cotransporter (Homo sapiens, UniProt Q14973); assay: Inhibition of human NTCP expressed in human HepG2 cells assessed as decrease in NTCP surface expression at 2 uM incubated for 2 hrs by DAPI staining based analysis; assay type: cell-based; settings: hepg2, 2 h
T1 sequence (Q14973 whole entry): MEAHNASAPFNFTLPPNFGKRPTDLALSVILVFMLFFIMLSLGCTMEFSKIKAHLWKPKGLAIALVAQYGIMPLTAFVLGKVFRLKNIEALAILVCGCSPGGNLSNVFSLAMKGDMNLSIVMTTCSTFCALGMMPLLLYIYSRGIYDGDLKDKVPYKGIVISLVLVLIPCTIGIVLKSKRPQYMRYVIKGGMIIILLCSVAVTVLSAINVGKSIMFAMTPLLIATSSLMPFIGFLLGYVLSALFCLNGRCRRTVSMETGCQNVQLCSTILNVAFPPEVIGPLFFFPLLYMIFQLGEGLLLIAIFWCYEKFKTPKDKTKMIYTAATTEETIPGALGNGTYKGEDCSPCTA
How it was run: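 HepG2-NTCP cells treated 2 h with DMSO, compound or TLCA at 2 μM, then immunostained for NTCP to assess cell-surface distribution.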

| SMILES | IC50 (Hepatitis B virus) [µM] | microsomal CLint at 1 µM [1] [µL/min/mg] | microsomal CLint at 1 µM [2] [µL/min/mg] | microsomal CLint at 1 µM [3] [µL/min/mg] | inhibition (INH) [4] |
| --- | --- | --- | --- | --- | --- |
| CC[C@@H]1NC(=O)[C@H]([C@@H]2O[C@@H](Sc3cccc(NCc4ccccc4)c3)C[C@H]2C)N(C)C(=O)[C@H](C(C)C)N(C)C(=O)[C@H](CC(C)C)N(C)C(=O)[C@H](CC(C)C)N(C)C(=O)[C@@H](C)NC(=O)[C@H](C)NC(=O)[C@H](CC(C)C)N(C)C(=O)[C@H](C(C)C)NC(=O)[C@H](CC(C)C)N(C)C(=O)CN(C)C1=O | 0.171 | 1.4 | 6.1 | 2.1 | – |
| C[C@H](CCC(=O)NCCS(=O)(=O)O)[C@H]1CC[C@H]2[C@@H]3CC[C@@H]4C[C@H](O)CC[C@]4(C)[C@H]3CC[C@]12C [TAUROLITHOCHOLIC ACID] | – | – | – | – | Active |
| CC[C@@H]1NC(=O)[C@H]([C@@H]2O[C@@H](Sc3cc(OC)cc(OC)c3)C[C@H]2C)N(C)C(=O)[C@H](C(C)C)N(C)C(=O)[C@H](CC(C)C)N(C)C(=O)[C@H](CC(C)C)N(C)C(=O)[C@@H](C)NC(=O)[C@H](C)NC(=O)[C@H](CC(C)C)N(C)C(=O)[C@H](C(C)C)NC(=O)[C@H](CC(C)C)N(C)C(=O)CN(C)C1=O | 0.117 | 0.7 | 10.2 | 5.5 | – |
| CC[C@@H]1NC(=O)[C@H]([C@@H]2O[C@@H](Sc3cccc(OCc4ccc(F)cc4C)c3)C[C@H]2C)N(C)C(=O)[C@H](C(C)C)N(C)C(=O)[C@H](CC(C)C)N(C)C(=O)[C@H](CC(C)C)N(C)C(=O)[C@@H](C)NC(=O)[C@H](C)NC(=O)[C@H](CC(C)C)N(C)C(=O)[C@H](C(C)C)NC(=O)[C@H](CC(C)C)N(C)C(=O)CN(C)C1=O | 0.122 | 0.8 | – | 7.1 | – |
| CC[C@@H]1NC(=O)[C@H]([C@@H]2O[C@@H](Sc3cccc(OCc4ccc(F)cc4)c3)C[C@H]2C)N(C)C(=O)[C@H](C(C)C)N(C)C(=O)[C@H](CC(C)C)N(C)C(=O)[C@H](CC(C)C)N(C)C(=O)[C@@H](C)NC(=O)[C@H](C)NC(=O)[C@H](CC(C)C)N(C)C(=O)[C@H](C(C)C)NC(=O)[C@H](CC(C)C)N(C)C(=O)CN(C)C1=O | 0.206 | 2 | 7.7 | 0.3 | – |
| CC[C@@H]1NC(=O)[C@H]([C@@H]2O[C@H](Sc3cccc(OCc4ccccc4)c3)C[C@H]2C)N(C)C(=O)[C@H](C(C)C)N(C)C(=O)[C@H](CC(C)C)N(C)C(=O)[C@H](CC(C)C)N(C)C(=O)[C@@H](C)NC(=O)[C@H](C)NC(=O)[C@H](CC(C)C)N(C)C(=O)[C@H](C(C)C)NC(=O)[C@H](CC(C)C)N(C)C(=O)CN(C)C1=O | – | 3 | 7.7 | 2.1 | – |
| CC[C@@H]1NC(=O)[C@H]([C@@H]2O[C@@H](Sc3cc(Cl)cc(OC)c3)C[C@H]2C)N(C)C(=O)[C@H](C(C)C)N(C)C(=O)[C@H](CC(C)C)N(C)C(=O)[C@H](CC(C)C)N(C)C(=O)[C@@H](C)NC(=O)[C@H](C)NC(=O)[C@H](CC(C)C)N(C)C(=O)[C@H](C(C)C)NC(=O)[C@H](CC(C)C)N(C)C(=O)CN(C)C1=O | 0.116 | – | 4.2 | 2.2 | – |
| CCCCc1ccc(S[C@H]2C[C@@H](C)[C@H]([C@H]3C(=O)N[C@@H](CC)C(=O)N(C)CC(=O)N(C)[C@@H](CC(C)C)C(=O)N[C@@H](C(C)C)C(=O)N(C)[C@@H](CC(C)C)C(=O)N[C@@H](C)C(=O)N[C@H](C)C(=O)N(C)[C@@H](CC(C)C)C(=O)N(C)[C@@H](CC(C)C)C(=O)N(C)[C@@H](C(C)C)C(=O)N3C)O2)cc1 | 0.262 | 4 | 6.1 | 2.5 | – |
| CCOc1cccc(S[C@H]2C[C@@H](C)[C@H]([C@H]3C(=O)N[C@@H](CC)C(=O)N(C)CC(=O)N(C)[C@@H](CC(C)C)C(=O)N[C@@H](C(C)C)C(=O)N(C)[C@@H](CC(C)C)C(=O)N[C@@H](C)C(=O)N[C@H](C)C(=O)N(C)[C@@H](CC(C)C)C(=O)N(C)[C@@H](CC(C)C)C(=O)N(C)[C@@H](C(C)C)C(=O)N3C)O2)c1 | 0.181 | 2.3 | 18.5 | 4 | – |
| CC[C@@H]1NC(=O)[C@H]([C@@H]2O[C@@H](Sc3ccc(Cl)c(OC)c3)C[C@H]2C)N(C)C(=O)[C@H](C(C)C)N(C)C(=O)[C@H](CC(C)C)N(C)C(=O)[C@H](CC(C)C)N(C)C(=O)[C@@H](C)NC(=O)[C@H](C)NC(=O)[C@H](CC(C)C)N(C)C(=O)[C@H](C(C)C)NC(=O)[C@H](CC(C)C)N(C)C(=O)CN(C)C1=O | 0.101 | 2 | 14.8 | 3.3 | – |
